Source: ChEMBL document CHEMBL4011639, “Discovery of Novel Nucleotide Prodrugs with Improved Potency Against HCV Variants Carrying NS5B S282T Mutation” (J Med Chem, 2017)

Columns and labels:
[1] = Drug metabolism in human HuH7 cells assessed as carboxylesterase-mediated (S)-isopropyl 2-((S)-(((2R,3R,4R,5R)-5-(4-amino-2-oxopyrimidin-1(2H)-yl)-4-fluoro-3-hydroxy-4-methyltetrahydrofuran-2-yl)methoxy)(phenoxy)phosphoryloxy)propanoate metabolite formation at 50 uM after 48 hrs by LC/MS/MS analysis; type: ADME; details: cell-based
Procedure, shortened: (§1)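 Huh-7 cells plated at 0.35 million/mL in DMEM with 10% FBS (about 1 million per well at dosing) and grown 18 h. At each time point cells were washed with cold saline and lysed in methanol with internal standard. Semiquantified by LC/MS/MS MRM as Δ mean peak-area ratio relative to t0.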

Mus musculus [2] = assay: Subacute toxicity in ICR mouse assessed as effect on renal architecture at 100 to 1000 mg/kg, administered once a day via oral gavage for 14 days by hematoxylin/eosin-staining based microscopic analysis; type: organism-based; details: in vivo, 336 h
Procedure, shortened: (§2)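 Same 14-day daily oral gavage design as the subacute study (ICR mice, 5 per sex per group, 100/500/1000 mg/kg or vehicle). Liver and kidney taken after anesthesia on day 15, processed routinely, cut as 5 μm paraffin sections, stained with hematoxylin and eosin and examined microscopically.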

Mus musculus [3] = assay: Subacute toxicity in ICR mouse assessed as effect on hepatic perilobular vein at 100 to 1000 mg/kg, administered once a day via oral gavage for 14 days by hematoxylin/eosin-staining based microscopic analysis; type: organism-based; details: in vivo, 336 h; procedure, shortened: as §2
Mus musculus [4] = assay: Subacute toxicity in ICR mouse assessed as effect on appearance of hepatocytes at 100 to 1000 mg/kg, administered once a day via oral gavage for 14 days by hematoxylin/eosin-staining based microscopic analysis; type: organism-based; details: in vivo, 336 h; procedure, shortened: as §2
Mus musculus [5] = assay: Subacute toxicity in ICR mouse assessed as alteration in basic levels of SGPT at 100 to 1000 mg/kg, administered once a day via oral gavage for 14 days; type: organism-based; details: in vivo, 336 h
Procedure, shortened: (§3)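 ICR mice, 22−25 g, 5 per sex per group, gavaged daily for 14 days at 100, 500 or 1000 mg/kg in 30% PEG400/30% Tween 20/20% corn oil/20% water, with a vehicle control group. Observed daily for body weight change, skin and fur, inflammation and necrosis. Animals anesthetized on day 15; organ weights (liver, kidney) taken. Serum SGOT/SGPT compared with controls.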

Mus musculus [6] = assay: Subacute toxicity in ICR mouse assessed as alteration in basic levels of SGOT at 100 to 1000 mg/kg, administered once a day via oral gavage for 14 days; type: organism-based; details: in vivo, 336 h; procedure, shortened: as §3
[7] = Drug metabolism in human HuH7 cells assessed as nucleoside diphosphate kinase-mediated ((2R,3R,4R,5R)-5-(4-amino-2-oxopyrimidin-1(2H)-yl)-4-fluoro-3-hydroxy-4-methyltetrahydrofuran-2-yl)methyl tetrahydrogen triphosphate metabolite formation at 50 uM after 48 hrs by LC/MS/MS analysis; type: ADME, cell-based; procedure, shortened: as §1
[8] = Drug metabolism in human HuH7 cells assessed as carboxylesterase-mediated (S)-2-((S)-(((2R,3R,4R,5R)-5-(4-amino-2-oxopyrimidin-1(2H)-yl)-4-fluoro-3-hydroxy-4-methyltetrahydrofuran-2-yl)methoxy)(hydroxy)phosphoryloxy)propanoic acid metabolite formation at 50 uM after 24 hrs by LC/MS/MS analysis; type: ADME, cell-based; procedure, shortened: as §1
[9] = molecular target: Adenosine 5'-monophosphoramidase HINT1 (Homo sapiens, UniProt P49773); assay: Drug metabolism in human HuH7 cells assessed as HINT1-mediated ((2R,3R,4R,5R)-5-(4-butyramido-2-oxopyrimidin-1(2H)-yl)-4-fluoro-3-hydroxy-4-methyltetrahydrofuran-2-yl)methyl dihydrogen phosphate metabolite formation at 50 uM after 48 hrs by LC/MS/MS analysis; type: ADME, cell-based; procedure, shortened: as §1
Adenosine 5'-monophosphoramidase HINT1, sequence (P49773 whole entry): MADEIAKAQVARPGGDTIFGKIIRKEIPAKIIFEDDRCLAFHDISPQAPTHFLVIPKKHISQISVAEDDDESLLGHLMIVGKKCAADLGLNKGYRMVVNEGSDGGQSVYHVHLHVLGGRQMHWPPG

[10] = Tmax in Beagle dog at 150 mg/kg, administered via oral gavage measured up to 24 hrs post dose by LC/MS/MS analysis; type: ADME, organism-based, Canis lupus familiaris; details: in vivo
Procedure, shortened: (§4)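 Beagle dogs, 3 per sex, given a single oral gavage dose of 150 mg/kg in 20% w/v hydroxypropyl-β-cyclodextrin in water, 2.5 mL/kg. K2EDTA blood taken by venipuncture at 0.5, 0.75, 1, 2, 4, 6, 8, 12 and 24 h. Plasma extracted with ice-cold acetonitrile, then LC/MS/MS in positive MRM mode with zolpidem as internal standard. Noncompartmental analysis; mean ± SD.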

[11] = test system: Hepatitis C virus subtype 1b; assay: Ratio of EC50 for HCV genotype 1b replicon NS5B S282T mutant to EC50 for wild type HCV genotype 1b replicon NS5B
Procedure, shortened: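 Huh7 cells carrying wild-type or S282T mutant HCV genotype 1b replicon, 8000 cells per well, exposed to 3-fold compound dilution series (0.5% DMSO final, duplicates) for 72 h at 37 °C, 5% CO2. Replicon activity read by Bright-Glo luciferase luminescence. EC50 averaged from duplicate determinations; ratio taken as S282T EC50 over wild-type EC50.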

[12] = Half life in human liver S9 fraction at 10 uM by LC/MS/MS analysis; type: ADME
Procedure, shortened: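 Compound at 10 μM working solution (1% DMSO, 5% MeOH in 100 mM Tris) incubated at 37 °C with human liver S9 at 1 mg protein/mL final. Reactions stopped with cold acetonitrile containing tolbutamide internal standard at 0, 5, 10, 20, 30 and 60 min. Parent measured by LC/MS/MS (MRM) as analyte/IS peak area ratio, given as percent remaining versus 0 min; half-life fitted.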

[13] = AUC (0 to infinity) in Beagle dog at 150 mg/kg, administered via oral gavage measured up to 24 hrs post dose by LC/MS/MS analysis; type: ADME, organism-based, Canis lupus familiaris; design: dose 150 mg/kg, route oral, time infinity; details: in vivo; procedure, shortened: as §4
Mus musculus [14] = assay: Acute toxicity in ICR mouse assessed as body weight loss at 150 to 1800 mg/kg, administered via oral gavage measured once a day over 14 days; type: organism-based; details: in vivo, 336 h
Procedure, shortened: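 ICR mice, 22−25 g, 5 per sex per group. Single oral gavage at 150, 500, 1200 or 1800 mg/kg in vehicle of 30% PEG400/30% Tween 20/20% corn oil/20% water, with a vehicle control. Mortality, morbidity, clinical signs and body weight change recorded once daily for 14 days.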

Mus musculus [15] = assay: Subacute toxicity in ICR mouse assessed as clinical signs of toxicity at 100 to 1000 mg/kg, administered once a day via oral gavage for 14 days; type: organism-based; details: in vivo, 336 h; procedure, shortened: as §3
Mus musculus [16] = assay: Subacute toxicity in ICR mouse assessed as body weight loss at 100 to 1000 mg/kg, administered once a day via oral gavage for 14 days; type: organism-based; details: in vivo, 336 h; procedure, shortened: as §3
Mus musculus [17] = assay: Subacute toxicity in ICR mouse assessed as weight change in liver at 100 to 1000 mg/kg, administered once a day via oral gavage for 14 days; type: organism-based; details: in vivo, 336 h; procedure, shortened: as §3
Mus musculus [18] = assay: Subacute toxicity in ICR mouse assessed as weight change in kidney at 100 to 1000 mg/kg, administered once a day via oral gavage for 14 days; type: organism-based; details: in vivo, 336 h; procedure, shortened: as §3
Mus musculus [19] = assay: Subacute toxicity in ICR mouse assessed as macroscopic pathologic findings at 100 to 1000 mg/kg, administered once a day via oral gavage for 14 days; type: organism-based; details: in vivo, 336 h; procedure, shortened: as §3
[20] = Drug metabolism in human HuH7 cells assessed as ((2R,3R,4R,5R)-4-fluoro-3-hydroxy-5-(4-hydroxy-2-oxo-3,4-dihydropyrimidin-1(2H)-yl)-4-methyltetrahydrofuran-2-yl)methyl tetrahydrogen triphosphate metabolite formation at 50 uM after 48 hrs by LC/MS/MS analysis; type: ADME, cell-based; details: huh-7, 48 h; procedure, shortened: as §1
Mus musculus [21] = assay: Subacute toxicity in ICR mouse assessed as mortality at 100 to 1000 mg/kg, administered once a day via oral gavage for 14 days; type: organism-based; details: in vivo, 336 h; procedure, shortened: as §3

CCCC(=O)Nc1ccn([C@@H]2O[C@H](CO[P@@](=O)(N[C@@H](C)C(=O)OC(C)C)Oc3ccccc3)[C@@H](O)[C@@]2(C)F)c(=O)n1
Drug metabolism [1]: Metabolite_Detected | Activity (Mus musculus [2]): Non-Toxic | Activity (Mus musculus [3]): Non-Toxic | Activity (Mus musculus [4]): Non-Toxic | Activity (Mus musculus [5]): Non-Toxic | Activity (Mus musculus [6]): Non-Toxic | Drug metabolism [7]: Metabolite_Detected | Drug metabolism [8]: Metabolite_Detected | Drug metabolism [9]: Metabolite_Notdetected | Tmax [10]: 54 min | Ratio EC50 [11]: 3.2 | half-life at 10 µM [12]: 9.6 min | AUC(0-inf) [13]: 411 ng·h/mL | Activity (Mus musculus [14]): Non-Toxic | Activity (Mus musculus [15]): Non-Toxic | Activity (Mus musculus [16]): Non-Toxic | Activity (Mus musculus [17]): Non-Toxic | Activity (Mus musculus [18]): Non-Toxic | Activity (Mus musculus [19]): Non-Toxic | Drug metabolism [20]: Metabolite_Notdetected | Activity (Mus musculus [21]): Non-Toxic
